Data on 17 molecules can be found in ChEMBL document CHEMBL1152725, “New potent imidazoisoquinolinone derivatives as anti-Trypanosoma cruzi agents: biological evaluation and structure-activity relationships” (Bioorg Med Chem, 2009).

pIC50: −log10 of the molar value. Values after ≈ are worked out from the molar mass of the structure shown. Active and inactive are the calls of the source. The calls are words filed in the database; no cut-off is given here.

One data set concerns DNA. Description: Binding affinity to calf thymus DNA at a DNA-drug molar ratio of 5:1 after 24 hrs by UV spectroscopy. The format is nucleic-acid assay. The note with it: Bos taurus. The method in brief: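 Calf thymus DNA was prepared in 10 mM Tris–HCl pH 7.4. Compound (2 × 10⁻⁵ M, from an ethanol stock diluted with water) was mixed 1:1 by volume with the DNA solution at a 5:1 DNA-drug ratio. The mixture was rotated slowly for 24 h. UV absorbance area at maximal absorbance was compared (a24/a0), where 1 means no affinity and 0 means fully bound.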

The next data set relates to Trypanosoma cruzi. Description: Antitrypanosomal activity against Trypanosoma cruzi Tulahuen 2 epimastigotes after 5 days. The note with it: Tulahuen 2, 120 h. The data set is classed as functional, organism-based. The method in brief: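 T. cruzi Tulahuen 2 epimastigotes were grown axenically at 28 °C in BHI-tryptose with 5% FCS. Stationary-phase (5-day) cells were inoculated at 1 × 10⁶ cells/mL, with DMSO ≤0.4% final. Cultures ran 5 days with or without compound, first as a 25 µM screen and then at increasing concentrations. IC50 is the concentration halving this ratio.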

For a further data set, the system named is HeLa. Description: Cytotoxicity against human HeLa cells after 24 hrs by MTT assay. The format is cell-based. The method in brief: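 HeLa cells were kept in DMEM with 10% FBS, penicillin and streptomycin at 37 °C and 5% CO2. Cells were seeded, and after 48 h compound was added at 4, 20 or 100 µM for 24 h. After PBS washes, cells got MTT at 0.5 mg/mL final for 4 h at 37 °C. Formazan was dissolved in isopropanol/HCl and read at 570 nm after blank subtraction. Survival is % of control, with ≥3 repeats of four samples each.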
For orientation: Tetrazolium dyes change colour on reduction, which living cells bring about.

Data set [1] is described as follows: Selectivity index, ratio of IC50 for human HeLa cells to IC50 for Trypanosoma cruzi Tulahuen 2 epimastigotes. The note with it: HeLa cells versus Trypanosoma cruzi Tulahuen 2 epimastigotes, read-out: Ratio IC50. The format is toxicity, cell-based. The method in brief:
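Selectivity index is the HeLa IC50 divided by the IC50 against T. cruzi Tulahuen 2 epimastigotes (5-day growth assay).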

The test system of the next data set is Leishmania infantum. As to the kind of experiment: Antiparasitic activity against Leishmania infantum. The data set is classed as functional, organism-based.
Data set [2] deals with Trypanosoma brucei rhodesiense. Description: Antiparasitic activity against Trypanosoma brucei rhodesiense. The data set is classed as functional, organism-based.
A further data set concerns Leishmania donovani. Description: Antiparasitic activity against Leishmania donovani. The data set is classed as functional, organism-based.
For the next data set, the system named is L6. As to the kind of experiment: Cytotoxicity against rat L6 cells. The data set is classed as cell-based.
The next data set deals with Plasmodium falciparum. Description: Antiparasitic activity against Plasmodium falciparum K1. The format is functional, organism-based.
Data set [3] relates to Onchocerca gutturosa. As to the kind of experiment: Antiparasitic activity against Onchocerca gutturosa assessed as inhibition of MTT formazan formation. The data set is classed as functional. Details: scale not given: the % may be the effect or the level left.
Data set [4] relates to Onchocerca gutturosa. As to the kind of experiment: Antiparasitic activity against Onchocerca gutturosa assessed as reduction in motility after 120 hrs. The format is functional. Further details: scale not given: the % may be the effect or the level left.

In general, pIC50 refers to −log10 of the IC50, conventionally taken in molar units. Take `Cc1cccc(NC(=S)c2c3n(c(=O)c4ccccc24)CCN3)c1`: the Activity in the data set on DNA is 0.8. Also, the pIC50 was 4.70 in the data set on Trypanosoma cruzi and less than 4.28 in the data set on HeLa.

Take `O=c1c2ccccc2c(C(=S)Nc2cccc3ccccc23)c2n1CCN2`: the Activity with DNA amounted to 0.8. The same molecule gave a pIC50 in the data set with Trypanosoma cruzi of 4.60.

With `COc1ccc(NC(=S)c2c3n(c(=O)c4ccccc24)CCN3)cc1`, the Activity with DNA came out at 0.8. Also, the selectivity ratio in [1] came to 1.7. Moreover, the pIC50 in the data set on Trypanosoma cruzi was 4.91; with HeLa it was 4.66.

Regarding `O=c1c2ccccc2c(C(=S)NCc2ccc(Cl)cc2)c2n1CCN2`, the Activity in the data set with DNA was 0.8. For the same molecule, the results for the pIC50 in the data set with Trypanosoma cruzi and with HeLa were 4.46 and less than 4.05, respectively.

By IC50 is commonly meant the concentration needed to halve the response being measured. `O=C(Nc1ccccc1)c1c2n(c(=O)c3ccccc13)CCN2`: the Activity with DNA came out at 0.8. For the same molecule, the IC50 in the data set on Leishmania infantum was more than 19.5 µg/mL; in data set [2], more than 19.5 µg/mL; with L6, more than 19.6 µg/mL; in the data set with Plasmodium falciparum it was more than 19.5 µg/mL. In addition, the result in the data set with Leishmania donovani was inactive. For the same molecule, the pIC50 in the data set on Trypanosoma cruzi is 4.52; in the data set with HeLa, less than 4.00.

With `CC/C(=C(\c1ccccc1)c1ccc(OCCN(C)C)cc1)c1ccccc1` [TAMOXIFEN], in the data set on L6, the IC50 came out at 4.9 µg/mL (≈ 13.2 µM).

As to `O=c1c2ccccc2c(C(=S)Nc2ccccc2)c2n1CCN2`, the Activity in the data set on DNA turned out to be 0.8. For the same molecule, the selectivity ratio in [1] was more than 33. Moreover, the pIC50 with Trypanosoma cruzi was 5.52; in the data set on HeLa, less than 4.00.

Take `O=c1c2ccccc2cc2[nH]c3ccccc3n12`: in the data set on DNA, the Activity stood at 0.85. Besides, the figures for the pIC50 in the data set with Trypanosoma cruzi and with HeLa were less than 4.60 and less than 4.00, respectively.

For the molecule `CC(=O)N1CCn2c1c(C(=S)Nc1ccccc1)c1ccccc1c2=O`, in the data set on DNA, the Activity worked out at 0.8. In the data set with Trypanosoma cruzi, the pIC50 was 4.37.

Regarding `O=c1c2ccccc2c(C(=S)Nc2ccc(Cl)cc2)c2n1CCN2`, the Activity with DNA amounted to 0.8. For the same molecule, the selectivity ratio in data set [1] is more than 180. For the same molecule, the IC50 with Leishmania infantum was more than 22.7 µg/mL; in data set [2], more than 22.7 µg/mL; in the data set on L6 it was more than 22.8 µg/mL; in the data set with Plasmodium falciparum it was more than 22.7 µg/mL. For the same molecule, the outcome with Leishmania donovani was inactive. Moreover, the pIC50 in the data set with Trypanosoma cruzi is 6.30; in the data set with HeLa, less than 4.05.

`O=c1c2ccccc2c(C(=S)Nc2ccccn2)c2n1CCN2`: the Activity with DNA was determined as 0.8. For the same molecule, the values for the pIC50 in the data set on Trypanosoma cruzi and in the data set with HeLa were 4.52 and less than 4.00, respectively.

In the case of `Cc1ccc(NC(=S)c2c3n(c(=O)c4ccccc24)CCN3)cc1`, the Activity in the data set with DNA was 0.8. Also, the selectivity ratio in [1] is more than 100. Besides, the pIC50 in the data set with Trypanosoma cruzi is 6.00; in the data set on HeLa, less than 4.00.

Consider `CC1CS(=O)(=O)CCN1/N=C/c1ccc([N+](=O)[O-])o1` (stereo not given) [NIFURTIMOX], for which the selectivity ratio in [1] stood at 1.5. For the same molecule, the pIC50 in the data set on HeLa is 4.92.

Turning to `O=c1c2ccccc2cc2n1CCN2`, the Activity came out at 0% with Onchocerca gutturosa [3], 0.8 in the data set with DNA and 14.29% in the data set on Onchocerca gutturosa [4]. The IC50 with Leishmania infantum was more than 20.7 µg/mL; in data set [2], 1.2 µg/mL (≈ 6.44 µM); with L6 it was more than 100 µg/mL; in the data set on Plasmodium falciparum, more than 10 µg/mL. For the same molecule, in the data set with Leishmania donovani, the result was inactive. Besides, the pIC50 is less than 4.60 in the data set with Trypanosoma cruzi and less than 4.00 in the data set with HeLa.

Regarding `Cc1ccc(C(=O)Nc2ccc(S(=O)(=O)O)c3cc(S(=O)(=O)O)cc(S(=O)(=O)O)c23)cc1NC(=O)c1cccc(NC(=O)Nc2cccc(C(=O)Nc3cc(C(=O)Nc4ccc(S(=O)(=O)O)c5cc(S(=O)(=O)O)cc(S(=O)(=O)O)c45)ccc3C)c2)c1` [SURAMIN], in data set [2], the IC50 came out at 0.13 µg/mL (≈ 0.1 µM).

Turning to `O=c1c2ccccc2c(C(=S)Nc2ccccc2)c2[nH]c3ccccc3n12`, the Activity with DNA stood at 0.8. In addition, in data set [1], the selectivity ratio was found to be 15. For the same molecule, the IC50 was more than 19.5 µg/mL in the data set on Leishmania infantum, more than 22.7 µg/mL in data set [2], more than 22.8 µg/mL with L6 and more than 19.5 µg/mL in the data set on Plasmodium falciparum. Also, in the data set with Leishmania donovani, the outcome was inactive. Moreover, the pIC50 with Trypanosoma cruzi was 5.19; in the data set with HeLa, 4.01.

Turning to `CN1CCN(C(=S)Nc2ccc(Nc3ccc([N+](=O)[O-])cc3)cc2)CC1` [AMOCARZINE], the Activity amounted to 48.57% with Onchocerca gutturosa [3] and 85.71% with Onchocerca gutturosa [4].
